# In ChEMBL document CHEMBL2150952 (J Med Chem, 2011):
# Activity calls are given as the source filed them. No cut-off for these calls is given here.
# Experiments:
# Mus musculus [1] = assay: Antidiabetic activity in po dosed diet-induced obese fasted C57BL6 mouse assessed as increase in glucose clearance administered 1 hr before glucose challenge measured 12 hrs thereafter by OGTT; type: functional; conditions: in the assay text read “2 hrs” for “12 hrs”
# Procedure, shortened: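 Male C57/Bl6 mice were kept on a high fat diet for at least 14 weeks from 6 weeks of age, then fasted 16 h. Compound was given orally 1 h before a 2 g/kg oral glucose load.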
# Mus musculus [2] = assay: Antidiabetic activity in diet-induced obese C57BL6 mouse assessed as reduction in liver triglyceride level at 60 mg/kg, po BID; type: functional, organism-based; set-up: dose 60 mg/kg
# Procedure, shortened: (§1)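 eDIO mice (high fat diet for at least 18 weeks) were dosed orally bid for 28 days, with n = 8–10/group. At termination, livers were collected for histological steatosis assessment and triglyceride measurement.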
# Mus musculus [3] = assay: Antidiabetic activity in diet-induced obese C57BL6 mouse assessed as reduction in liver steatosis at 20 to 60 mg/kg, po BID measured on day 28; type: functional, organism-based; procedure, shortened: as §1
# Mus musculus [4] = assay: Antidiabetic activity in diet-induced obese C57BL6 mouse assessed as reduction in liver triglyceride level at 20 mg/kg, po BID; type: functional, organism-based; set-up: dose 20 mg/kg; procedure, shortened: as §1
# Liver [5] = assay: Ratio drug uptake in liver to harderian gland of C57BL6 mouse at 10 mg/kg, po measured 6 hrs post dose; type: ADME, organism-based; set-up: dose 10 mg/kg, route oral; conditions: in vivo
# Procedure, shortened: (§2)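 Single oral dose of 10 mg/kg in 0.5% methylcellulose to fed C57BL6 mice (n = 2). Animals sacrificed 6 h post dose. Plasma, liver, skin and Harderian gland collected. Tissues homogenized in MeCN/water with internal standard and drug quantified by LC-MS against a standard curve made in blank plasma. Concentration ratio calculated.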
# [6] = Ratio drug uptake in liver to plasma of C57BL6 mouse at 10 mg/kg, po measured 6 hrs post dose; type: ADME, organism-based; set-up: dose 10 mg/kg, route oral; conditions: liver and plasma; procedure, shortened: as §2
# Acyl-CoA desaturase 1 [7] = biological target: T1, Acyl-CoA desaturase 1 (Rattus norvegicus, UniProt P07308); assay: Inhibition of SCD-1 activity in Sprague-Dawley rat microsome assessed as reduction in [I-14C] stearoyl CoA desaturation by scintillation counting; type: microsomes
# T1 sequence (P07308 whole entry): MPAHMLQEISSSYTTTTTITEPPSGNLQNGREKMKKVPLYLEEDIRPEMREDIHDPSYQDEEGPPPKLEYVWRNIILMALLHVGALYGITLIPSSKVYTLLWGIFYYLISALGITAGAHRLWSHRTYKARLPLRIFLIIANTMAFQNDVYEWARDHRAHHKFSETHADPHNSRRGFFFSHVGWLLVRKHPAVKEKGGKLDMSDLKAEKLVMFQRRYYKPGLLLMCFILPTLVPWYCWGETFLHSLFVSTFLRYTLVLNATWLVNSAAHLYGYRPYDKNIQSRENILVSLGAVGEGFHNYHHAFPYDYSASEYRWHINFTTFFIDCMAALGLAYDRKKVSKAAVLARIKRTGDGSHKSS
# HepG2 = assay: Ratio IC50 for SCD-1 activity in organic anion transporting polypeptides-deficient human HepG2 cells to IC50 for SCD-1 activity in Sprague-Dawley rat Hepatocytes expressing organic anion transporting polypeptides; type: cell-based
# Procedure, shortened: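 Cellular SCD IC50s measured in human HepG2 cells (lacking active OATPs) and in rat hepatocytes (active OATPs). Hepatocytes preincubated with compound for 15 min at 37 °C, then given 14C-stearic acid (final 0.5 μCi/ml) for 1 h with shaking. Lipids hydrolysed in 2N NaOH at 75 °C, acidified and extracted. Radiolabelled oleic and stearic acid resolved by HPLC with flow scintillation detection. Mean of at least n = 3. HepG2 IC50 divided by hepatocyte IC50.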
# Stearoyl-CoA desaturase = biological target: T2, Stearoyl-CoA desaturase (Homo sapiens, UniProt O00767); assay: Inhibition of SCD-1 activity in organic anion transporting polypeptides-deficient human HepG2 cells assessed as reduction in [I-14C] stearoyl CoA desaturation by scintillation counting; type: cell-based
# T2 sequence (O00767 whole entry): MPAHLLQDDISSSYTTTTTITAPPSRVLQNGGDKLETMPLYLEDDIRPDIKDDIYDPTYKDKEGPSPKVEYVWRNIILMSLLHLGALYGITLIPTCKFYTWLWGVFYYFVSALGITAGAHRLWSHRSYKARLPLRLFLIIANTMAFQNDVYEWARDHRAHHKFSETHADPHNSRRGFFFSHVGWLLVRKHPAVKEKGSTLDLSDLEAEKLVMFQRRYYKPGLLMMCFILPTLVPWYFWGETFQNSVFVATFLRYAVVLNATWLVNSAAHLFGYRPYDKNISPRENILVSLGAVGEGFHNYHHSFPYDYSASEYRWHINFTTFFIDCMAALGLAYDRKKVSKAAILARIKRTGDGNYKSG
# Acyl-CoA desaturase 1 [8] = biological target: T1, Acyl-CoA desaturase 1; assay: Inhibition of SCD-1 activity in Sprague-Dawley rat Hepatocytes expressing organic anion transporting polypeptides assessed as reduction in [I-14C] […] desaturation by scintillation counting; type: cell-based, Hepatocyte
# Procedure, shortened: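 Rat hepatocytes (4 × 10^6 cells/mL) were preincubated with compound for 15 min at 37 °C/5% CO2. 14C-stearic acid (final 0.5 μCi/mL) was then added for 1 h with shaking. Cells were washed, hydrolyzed in 2N NaOH at 75 °C for 1 h, acidified and extracted. Radiolabeled oleic and stearic acids were quantified by HPLC with flow scintillation detection. Mean of at least n = 3.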
# Mus musculus [9] = assay: Toxicity in diet-induced obese C57BL6 mouse assessed as adverse effect in skin at 1 to 5 mg/kg, po QD; type: organism-based; set-up: dose 1-5 mg/kg, route oral; conditions: in vivo
# [10] = Clearance in fasted C57BL6 mouse at 2 mg/kg, iv and 10 mg/kg, po by LC-MS-MS analysis; type: ADME, organism-based; conditions: in vivo
# Procedure, shortened: (§3)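 Fasted male C57BL6 mice received 2 mg/kg IV and 10 mg/kg PO. For the reference compound, IV was given as a solution in 60% PEG-200 and PO as a suspension in 1% methocel. Plasma levels were measured by LC-MS/MS. Values are the mean of n = 3 animals.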
# Mus musculus [11] = assay: Antidiabetic activity in diet-induced obese C57BL6 mouse assessed as reduction in glucose AUC at 1 to 10 mg/kg, po administered 1 hr before oral glucose administration measured 2 hrs thereafter; type: functional; conditions: dose mg/kg 1-10
# [12] = Volume of distribution in fasted C57BL6 mouse at 2 mg/kg, iv and 10 mg/kg, po by LC-MS-MS analysis; type: ADME, organism-based; conditions: in vivo
# Procedure, shortened: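 Fasted male C57BL6 mice given 2 mg/kg IV and 10 mg/kg PO. Plasma drug levels measured by LC-MS/MS, mean of n = 3 animals, and PK parameters derived from these.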
# [13] = AUC in plasma of fasted C57BL6 mouse at 2 mg/kg, iv and 10 mg/kg, po by LC-MS-MS analysis; type: ADME, organism-based; procedure, shortened: as §3
# Mus musculus [14] = assay: Inhibition of SCD activity in harderian gland of diet-induced obese C57BL6 mouse assessed as reduction in desaturation induces at 5 mg/kg, po QD; type: functional
# Mus musculus [15] = assay: Antidiabetic activity in diet-induced obese C57BL6 mouse assessed as reduction in body weight gain at 5 mg/kg, po QD; type: functional; set-up: scale not given: the % may be the effect or the level left
# Procedure, shortened: (§4)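 Male C57/Bl6 mice were fed a high fat diet for at least 18 weeks from 6 weeks of age, then given vehicle (1% methocel, bid) for 7 days and randomized by body weight. Oral dosing (qd or bid) ran for 28 days, with n = 8–10/group. Body weight, food intake and skin/eye scores were recorded twice weekly.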
# Mus musculus [16] = assay: Inhibition of SCD activity in skin of diet-induced obese C57BL6 mouse assessed as reduction in desaturation induces at 5 mg/kg, po QD; type: functional
# [17] = Cmax in plasma of fasted C57BL6 mouse at 2 mg/kg, iv and 10 mg/kg, po by LC-MS-MS analysis; type: ADME, organism-based; procedure, shortened: as §3
# Zone of skin = assay: Drug level in skin of diet-induced obese C57BL6 mouse at 5 mg/kg, po QD; type: ADME, organism-based; set-up: dose 5 mg/kg, route oral; conditions: in vivo, read-out: Drug uptake
# Procedure, shortened: (§5)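 eDIO mice were dosed orally for 4 weeks, either 20 mg/kg bid or 5 mg/kg qd. Liver, Harderian gland and skin were taken at trough at study termination, and compound concentration was measured by LC-MS.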
# Liver [18] = assay: Drug level in liver of diet-induced obese C57BL6 mouse at 5 mg/kg, po QD; type: ADME, organism-based; set-up: dose 5 mg/kg, route oral; conditions: in vivo, read-out: Drug uptake; procedure, shortened: as §5
# Mus musculus [19] = assay: Antidiabetic activity in diet-induced obese C57BL6 mouse assessed as reduction in body weight gain at 1 mg/kg, po QD; type: functional; set-up: scale not given: the % may be the effect or the level left; procedure, shortened: as §4
# Mus musculus [20] = assay: Antidiabetic activity in diet-induced obese C57BL6 mouse assessed as reduction in glucose AUC at 1 to 3 mg/kg, po administered 1 hr before oral glucose administration measured 2 hrs thereafter; type: functional; conditions: dose mg/kg 1-3
# Mus musculus [21] = assay: Antidiabetic activity in po dosed diet-induced obese C57BL6 mouse assessed as reduction in body weight gain; type: functional, organism-based; procedure, shortened: as §4
# Mus musculus [22] = assay: Inhibition of SCD activity in liver of diet-induced obese C57BL6 mouse assessed as reduction in desaturation induces at 30 mg/kg, po BID; type: functional, organism-based; set-up: dose 30 mg/kg
# Mus musculus [23] = assay: Toxicity in diet-induced obese C57BL6 mouse assessed as adverse effect in eye at 1 to 5 mg/kg, po QD; type: organism-based; set-up: dose 1-5 mg/kg, route oral; conditions: in vivo
# Mus musculus [24] = assay: Toxicity in diet-induced obese C57BL6 mouse assessed as reduction in food intake at 1 to 5 mg/kg, po QD; type: organism-based; set-up: dose 1-5 mg/kg, route oral; conditions: in vivo
# Procedure, shortened: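 Obese male C57/Bl6 mice after at least 18 weeks of high fat diet and a 7-day vehicle run-in, randomized by body weight. Dosed orally at 1 or 5 mg/kg qd for 28 days (n = 8–10/group). Food consumption monitored twice weekly.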
# [25] = Drug level in harderian gland of diet-induced obese C57BL6 mouse at 5 mg/kg, po QD; type: ADME, organism-based; set-up: dose 5 mg/kg, route oral; conditions: in vivo, read-out: Drug uptake; procedure, shortened: as §5
# Mus musculus [26] = assay: Antidiabetic activity in diet-induced obese C57BL6 mouse assessed as reduction in glucose AUC at 1 to 15 mg/kg, po administered 1 hr before oral glucose administration measured 2 hrs thereafter; type: functional; conditions: dose mg/kg 1-15
# Mus musculus [27] = assay: Inhibition of SCD activity in liver of diet-induced obese C57BL6 mouse assessed as reduction in desaturation induces at 5 mg/kg, po QD; type: functional
structure (smiles),measurement,setting,value
O=C(O)Cn1nnc(-c2cc(N3CCC(Oc4cc(F)ccc4Br)CC3)no2)n1,Activity,Mus musculus [1],Dose-dependent effect
same,Activity,Mus musculus [2],inactive
same,Activity,Mus musculus [3],Active
same,Activity,Mus musculus [4],Active
FC(F)(F)c1ccccc1OC1CCN(c2nnc(-c3nn[nH]n3)s2)CC1,Ratio,Liver [5],330
same,Kp at 6 h,[6],15
same,IC50,Acyl-CoA desaturase 1 [7],276 nM
same,Ratio IC50,HepG2,> 14
same,IC50,Stearoyl-CoA desaturase,> 50000 nM
same,IC50,Acyl-CoA desaturase 1 [8],3470 nM
Cc1nnc(-c2ccc(N3CCC(Oc4ccccc4C(F)(F)F)CC3)nn2)s1,Activity,Mus musculus [9],Toxic
same,Ratio,Liver [5],1.5
same,Activity,Mus musculus [1],Dose-dependent effect
same,ED50,Mus musculus [1],3 mg/kg
same,clearance,[10],15 mL/min/kg
same,inhibition (INH),Mus musculus [11],62%
same,Vd,[12],7 L/kg
same,AUC,[13],19 µM·h
same,inhibition in vivo at 5 mg/kg,Mus musculus [14],92%
same,Kp at 6 h,[6],14
same,Activity,Mus musculus [15],20%
same,inhibition in vivo at 5 mg/kg,Mus musculus [16],25%
same,Cmax,[17],1.3 µM
same,concentration,Zone of skin,4 µM
same,concentration,Liver [18],10 µM
same,Activity,Mus musculus [19],10%
same,IC50,Acyl-CoA desaturase 1 [7],2 nM
same,inhibition (INH),Mus musculus [20],55%
same,Activity,Mus musculus [21],Dose-dependent effect
same,inhibition,Mus musculus [22],Active
same,Ratio IC50,HepG2,0.14
same,Activity,Mus musculus [23],Toxic
same,IC50,Stearoyl-CoA desaturase,21 nM
same,Activity,Mus musculus [24],Non-toxic
same,concentration,[25],5 µM
same,inhibition (INH),Mus musculus [26],75%
same,inhibition in vivo at 5 mg/kg,Mus musculus [27],56%
same,IC50,Acyl-CoA desaturase 1 [8],157 nM
